Results taken from ChEMBL document CHEMBL4033789, “Discovery of a New Four-Leaf Clover-Like Ligand as a Potent c-MYC Transcription Inhibitor Specifically Targeting the Promoter G-Quadruplex” (J Med Chem, 2018).
The source made the active and inactive calls. The rule behind the calls is not given here.

Key:
SiHa [1] = assay: Antitumor activity against human SiHa cells xenografted in nude BALB/c mouse assessed as tumor growth inhibition at 10 mg,kg, ip administered every other day for 24 days; assay type: functional
Procedure, shortened: (§1)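 BALB/c nude mice (5 weeks old) given 1×10^7 SiHa cells subcutaneously in right flank; at ~50 mm3 tumor volume, randomized (10 per group) and dosed intraperitoneally every other day for 24 days; controls got equal-volume saline. Caliper volume as 1/2 × length × width2; tumors weighed at end; inhibition rate = (1 − mean treated tumor weight/mean control tumor weight) × 100%.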

SiHa [2] = assay: Induction of cell cycle arrest in human SiHa cells assessed as downregulation of CDK6 protein levels after 24 hrs by Western blot analysis; assay type: functional, cell-based
Procedure, shortened: (§2)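 SiHa cells (2.0×10^5 per well) treated 24 h, lysed at 4 °C for 30 min, supernatant cleared at 15,000 rpm; protein measured by BCA, 30 µg resolved on 10% SDS-PAGE, transferred to nitrocellulose, blocked in 5% milk/TBS-Tween 1 h, primary antibodies overnight at 4 °C, HRP secondaries 2 h at room temperature.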

SiHa [3] = assay: Antitumor activity against human SiHa cells xenografted in nude BALB/c mouse assessed as tumor growth inhibition at 5 to 20 mg,kg, ip administered every other day for 24 days; assay type: functional, organism-based; conditions: TDE = time-dependent effect; procedure, shortened: as §1
Homo sapiens [4] = species on record: Homo sapiens; assay: Stabilization of c-Myc promoter G-quadruplex DNA in human Raji cells assessed as downregulation of exon 2 transcriptional level after 6 hrs by RT-PCR analysis; assay type: cell-based
Procedure, shortened: (§3)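 RAJI and CA46 cells treated 6 h over a concentration range; total RNA reverse-transcribed (oligo dT18, M-MLV, 42 °C 1 h then 85 °C 5 min); exon 1 and exon 2 amplified by real-time PCR with exon-specific primers, products run on 1% agarose gel; three repeats.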

Homo sapiens [5] = species on record: Homo sapiens; assay: Stabilization of c-Myc G-quadruplex DNA in human SiHa cells assessed as inhibition of c-Myc mRNA level at 1.25 to 5 uM after 6 hrs by RT-PCR method; assay type: cell-based
Procedure, shortened: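 SiHa cells (2.0×10^5) dosed 6 h; total RNA reverse-transcribed with oligo dT18 primer and M-MLV (42 °C 1 h, 85 °C 5 min); PCR 95 °C 5 min then 30 cycles (95 °C 30 s, 58 °C 30 s, 72 °C 40 s); products checked on agarose gel.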

[6] = Binding affinity to 1 uM C-KIT1 promoter G-quadruplex DNA (unknown origin) at 1 uM after 1 min by fluorescence spectroscopic analysis; assay type: ADME
Procedure, shortened: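 Fluorescence emission spectra of 1 µM compound mixed with 1 µM pre-annealed oligonucleotide (G-quadruplexes folded in 100 mM KCl by heating to 95 °C for 5 min, slow cooling), in Tris-HCl buffer.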

Mus musculus [7] = assay: Toxicity in nude BALB/c mouse xenografted with human SiHa cells assessed as signs of distress at 5 to 20 mg/kg, ip administered every other day for 24 days; assay type: organism-based; conditions: in vivo, 576 h
Huh-7 = assay: Cytotoxicity against human Huh7 cells assessed as reduction in cell viability after 24 hrs by MTT assay; assay type: functional, cell-based; conditions: Huh-7, 24 h
Procedure, shortened: (§4)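 Cells seeded at 5.0×10^3 per well, exposed to compound for 24 h; MTT (2.5 mg/mL) added for 4 h, formazan dissolved in DMSO, OD read at 570 nm. Triplicate; IC50 from curves of mean OD against concentration.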

SiHa [8] = assay: Induction of apoptosis in human SiHa cells assessed as upregulation of cleaved PARP protein levels at 1.25 to 5 uM after 24 hrs by Western blot analysis relative to control; assay type: functional, cell-based; procedure, shortened: as §2
[9] = Binding affinity to up to 10 uM hybrid telomeric htg22 G-quadruplex DNA (unknown origin) at 1 uM after 1 min by fluorescence spectroscopic analysis; assay type: ADME
Procedure, shortened: (§5)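 Oligonucleotide stock added stepwise to fixed-concentration compound in 10 mM Tris-HCl pH 7.2, 100 mM KCl; equilibrated ≥1 min after each addition, emission read with excitation at 350 nm. KD from fitting titration data to the Benesi–Hildebrand equation; 1:1 stoichiometry checked by Job plot.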

[10] = Stabilization of BCL2 promoter G-quadruplex DNA (unknown origin) assessed as effect on melting temperature at 15 uM by circular dichroism spectroscopic assay; assay type: ADME
Procedure, shortened: (§6)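 G-quadruplex at 3 µM, with or without 15 µM compound, in 10 mM Tris-HCl pH 7.2 containing 2 mM KCl; CD recorded every 5 °C from 25 to 95 °C at a heating rate of 1 °C/min.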

Mus musculus [11] = assay: Toxicity in nude BALB/c mouse xenografted with human SiHa cells assessed as viscera weight reduction at 5 to 20 mg/kg, ip administered every other day for 24 days; assay type: organism-based; conditions: in vivo, 576 h
Procedure, shortened: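 BALB/c nude mice, 5 weeks old, implanted subcutaneously in right flank with 1×10^7 SiHa cells; at ~50 mm3 tumor, 10 per group dosed ip every other day for 24 days, saline control; body weight measured daily, viscera weighed at sacrifice; mean ± SEM, Student's t test versus saline.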

A-375 = assay: Cytotoxicity against human A375 cells assessed as reduction in cell viability after 24 hrs by MTT assay; assay type: functional, cell-based; conditions: A-375, 24 h; procedure, shortened: as §4
SiHa [12] = assay: Induction of cell cycle arrest in human SiHa cells assessed as accumulation at G0/G1 phase after 12 hrs by propidium iodide-staining based FACS analysis; assay type: functional
Procedure, shortened: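 SiHa cells treated 12 h, fixed in 70% ethanol at 4 °C overnight, stained with 50 µg/mL PI plus 75 KU/mL RNase A in PBS for 30 min in the dark at room temperature; flow cytometry, 1.6×10^4 events per sample, cell cycle distribution analyzed.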

[13] = Binding affinity to VEGF promoter G-quadruplex DNA (unknown origin) after 1 min by fluorescence titration method; assay type: ADME; procedure, shortened: as §5
Mus musculus [14] = assay: In vivo stabilization of c-Myc G-quadruplex DNA in human SiHa cells xenografted in nude BALB/c mouse assessed as decrease in c-Myc expression at 20 mg/kg, ip administered every other day for 24 days by immunohistochemistry; assay type: functional, organism-based
[15] = Stabilization of c-Myc promoter pu22 G-quadruplex DNA (unknown origin) assessed as change in melting temperature at 15 uM by circular dichroism spectroscopic assay
Procedure, shortened: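 CD melting of 3 µM annealed G-quadruplex with or without 15 µM ligand in 10 mM Tris-HCl pH 7.2 with 2 mM KCl (50 mM KCl for htg22 and HRAS); read every 5 °C over 25–95 °C, heating 1 °C/min.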

SiHa [16] = assay: Induction of cell cycle arrest in human SiHa cells assessed as upregulation of p27 protein levels after 24 hrs by Western blot analysis; assay type: functional, cell-based; procedure, shortened: as §2
BJ = assay: Cytotoxicity against human BJ cells assessed as cell growth inhibition at 1.2 to 3 uM after 130 hrs by RTCA assay; assay type: cell-based
Procedure, shortened: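 Cells seeded at 2000 per well on impedance plates, settled 20 min at room temperature, profiled 24 h; medium then replaced with compound-containing medium and cells monitored to 130 h total. Cell index normalized to 1.0 at the time point just before compound addition.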

Homo sapiens [17] = species on record: Homo sapiens; assay: Stabilization of c-Myc promoter G-quadruplex DNA in human Raji cells assessed as downregulation of exon 1 transcriptional level after 6 hrs by RT-PCR analysis; assay type: cell-based; procedure, shortened: as §3
[18] = Stabilization of KRAS promoter G-quadruplex DNA (unknown origin) assessed as effect on melting temperature at 15 uM by circular dichroism spectroscopic assay; assay type: ADME; procedure, shortened: as §6

Which TGI (SiHa [1]) does the source give for CCn1c2ccccc2c2cc(-c3nc(-c4ccc(N5CCN(C)CC5)cc4)c(-c4ccc(N5CCN(C)CC5)cc4)n3-c3ccc(OC)cc3)ccc21 here?
The TGI was 64%.

What about the Activity (SiHa [2]) of the same compound?
The Activity was “Dose-dependent effect”.

And the TGI (SiHa [3])?
The TGI was “Tde”.

And the Activity (Homo sapiens [4])?
The Activity was “Dose-dependent effect”.

And the inhibition (Homo sapiens [5])?
The inhibition was “Active”.

And the Activity [6]?
The Activity was “Not Active”.

And the Activity (Mus musculus [7])?
Its Activity is “Non-Toxic”.

And the IC50 (Huh-7)?
Its IC50 is 4.1 µM.

What about the Activity (SiHa [8]) of the same compound?
Its Activity is “Active”.

And the Activity [9]?
The Activity was “Not Active”.

What about the Activity [10] of the same compound?
The Activity was “Not Active”.

And the Activity (Mus musculus [11])?
The Activity was “Non-Toxic”.

And the IC50 (A-375)?
Its IC50 is 4.2 µM.

And the Activity (SiHa [12])?
Its Activity is “Dose-dependent effect”.

And the Kd [13]?
The Kd was 0.9 µM.

And the Activity (Mus musculus [14])?
The Activity was “Active”.

What about the ΔTm [15] of the same compound?
Its ΔTm is 20 °C.

And the Activity (SiHa [16])?
The Activity was “Dose-dependent effect”.

What about the “growth inhibition (GI)” value (BJ) of the same compound?
The value was “Non-Toxic”.

What about the Activity (Homo sapiens [17]) of the same compound?
The Activity was “Dose-dependent effect”.

And the Activity [18]?
The Activity was “Not Active”.
